Shown are actives, neighbours in structure and some others; about 3.4% of the full set was active somewhere.
ERAP1 inh – ERAP1 (human) enzyme inhibition; inhibition, % at 10.7 µM; recombinant ERAP1, Leu-AMC fluorescence, 60 min; AID 652197; Q9NZ08; 340,000 tested, 0.15% active;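 active = mean replicate inhibition of at least 30%, or all replicates individually reaching that 30% level; inactive = mean below 30% and not every replicate reaching it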;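 note: 0% = neutral control wells and 100% = L-leucinethiol positive control wells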
SIRT5 inh – blocks human SIRT5 desuccinylation of peptide | 330,000 tested, 1.1% active | Purified SirT5, succinyl-peptide AMC, trypsin-coupled fluorescence | Q9NXA8 | inhibition, % at 15 µM; in the data active = inhibition above about 15%
Target sequence (Q9NXA8 whole entry, looked up): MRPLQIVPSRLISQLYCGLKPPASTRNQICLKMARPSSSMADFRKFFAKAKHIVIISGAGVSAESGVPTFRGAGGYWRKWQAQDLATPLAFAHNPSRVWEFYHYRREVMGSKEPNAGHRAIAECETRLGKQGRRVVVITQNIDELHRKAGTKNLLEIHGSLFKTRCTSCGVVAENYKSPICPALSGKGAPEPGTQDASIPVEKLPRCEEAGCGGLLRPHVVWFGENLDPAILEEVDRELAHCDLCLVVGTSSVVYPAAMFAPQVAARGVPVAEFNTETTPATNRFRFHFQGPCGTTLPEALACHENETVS
S100A4 inh HTS – S100A4-myosin IIA interaction inhibition | P26447 | S100A4/TAMRA-MyoIIA peptide fluorescence polarization | inhibition, % at 10.7 µM | 360,000 tested, 0.14% active;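 active = mean inhibition of at least 70% across replicates, with every replicate also reaching that level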
Target sequence (P26447 whole entry, looked up): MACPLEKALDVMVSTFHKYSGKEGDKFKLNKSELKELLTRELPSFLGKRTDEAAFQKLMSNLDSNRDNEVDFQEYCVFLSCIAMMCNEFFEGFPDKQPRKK
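Material: S100A4 monomer protein | Medium: HEPES pH 7.2 with CaCl2, KCl, NaCl, DTT, Triton | Reagent: Labelled myosin peptide probe, 5 nM | Doses: One dose per compound | Times: 5 min incubation before reading | Benchmarks: Neutral control DMSO, positive control TFP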
E-selectin induc – induces E-selectin expression in human endothelial cells | 260,000 tested, 0.37% active | P16581 | HUVEC E-selectin immunofluorescence imaging; normalized: neutral wells 0, TNF-alpha wells 100 | activation, % at 7.58 µM | AID 686992;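 active = mean E-selectin-positive cell signal at least 10% of the positive control, reached in at least 60% of replicates, without over 20% cell loss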
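Assay system: HUVEC primary endothelial cells. Input: 3,000 HUVEC seeded per well. Doses: one compound dose added by pin transfer. Read-out basis: % PE-positive cells. Benchmarks: TNF-alpha high, DMSO low. Detection: immunofluorescence imaging. Buffer or medium: EGM-2, gelatin.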
MLL AF4-AF9 inh – inhibitors of human MLL-AF4/AF9 interaction. 350,000 tested, 0.47% active. AlphaScreen, biotin-AF4 peptide binding to FLAG-AF9. inhibition, % at 10 µM;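 active = every replicate reaching a set inhibition limit, whatever the replicate mean, cut at about 25% in these data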;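 note: 0% = plate neutral control median and 100% = total signal loss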
Ecoli rRNA inh – inhibits bacterial ribosomal RNA function over humanized ribosomes; 350,000 tested, 1.6% active; GFP signal change (wild-type ribosome), % (concentration not given with the values); AID 720706; E. coli WT GFP vs humanized-ribosome RFP mutants, fluorescence, 24 h; active compounds read low; DMSO median 0, no signal -100;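 active = significant combined selectivity score with lowered wild-type GFP, culture density cut under 30%, mutant RFP and density less affected; inactive = any of these conditions unmet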
Numbers without * were called inactive; · = no result given; ! = a repeat was not active.

SMILES | ERAP1 inh | SIRT5 inh | S100A4 inh HTS | E-selectin induc | MLL AF4-AF9 inh | Ecoli rRNA inh
C[C@@H]1CN([C@H](C)CO)C(=O)c2cccc(NC(=O)C3CCOCC3)c2O[C@@H]1CN(C)Cc1ccc(Oc2ccccc2)cc1 | 6 | 5 | 8 | 380* | 5 | 0
Cc1ccc(S(=O)(=O)Nc2ccc3c(c2)C(=O)N([C@@H](C)CO)C[C@H](C)[C@H](CN(C)Cc2ccc(C(F)(F)F)cc2)OCCCC[C@H](C)O3)cc1 | 0 | 15* | 5 | · | -1 | 2
COCCNC(=O)[C@@H]1[C@@H](CO)[C@@H]2Cn3c(ccc(-c4cccc(F)c4)c3=O)[C@H]1N2C(=O)NC(C)C | -2 | -42 | 6 | 1 | -2 | 1
CCN(C(=O)COC(=O)c1ccc([N+](=O)[O-])o1)c1cccc2ccccc12 | -3 | 0 | -6 | 0 | 15 | -19*
O=C(c1cc(COc2ccc(F)cc2Cl)on1)N1CC[C@@H]2CCCC[C@H]2C1 | -7 | 34* | 3 | 0 | 1 | 1
CN1C(=O)c2cc(NC(=O)c3cnccn3)ccc2OC[C@H]2O[C@H](CC(=O)NCC3CC3)CC[C@H]21 | -4 | · | 3 | 0 | -3 | 3
O=C1ON=C(c2ccc(Cl)c([N+](=O)[O-])c2)/C1=C/c1cccc([N+](=O)[O-])c1O | 99* | -3 | 3 | · | -2 | 9
CCCN(C[C@H]1[C@H](c2ccccc2)[C@@H](CO)N1C(C)=O)C(=O)NC(C)C | -4 | 33*! | 4 | 0 | -4 | 0
Cc1cccc(S(=O)(=O)N2CCCCN3[C@@H](CO)[C@H](c4ccc(C#CC(C)C)cc4)[C@@H]3C2)c1 | 5 | -1 | -3 | 0 | 3 | -42*
CCCNC(=O)N1[C@@H]2c3ccc(-c4ccccc4OC)c(=O)n3C[C@@H]2[C@@H](CO)[C@@H]1C(=O)NC1CCC1 | 5 | -12 | 116* | 0 | 2 | 1
C[C@@H]1CN([C@@H](C)CO)C(=O)c2cc(NS(=O)(=O)c3ccccc3)ccc2O[C@@H]1CN(C)S(C)(=O)=O | 4 | 3 | 3 | 0 | 0 | -1
Cc1ccc(S(=O)(=O)Oc2ccccc2/C=N/Nc2ccc(C(=O)O)cc2)cc1 | 4 | 9 | -3 | -3 | 3 | -33*
CCCC#Cc1ccc2c(c1)O[C@@H](CN(C)C(=O)C1CCCCC1)[C@H](C)CN([C@H](C)CO)S2(=O)=O | · | · | · | 1 | · | -4
CO[C@@H]1CN(C)C(=O)c2cc(NS(=O)(=O)c3cccc(C)c3)ccc2OC[C@H](C)NC[C@@H]1C | 5 | 8 | 6 | 0 | -6 | 1
Cc1cccn2c(=O)c(/C=C(\C#N)C(=O)NCc3ccco3)c(N3CCCCC3)nc12 | 6 | -2 | -8 | · | 3 | 6
CCN1CCN(CCC(=O)Nc2ccc(Br)c(C)c2)CC1 | 1 | -3 | -2 | 1 | 1 | 15
NCCNC(=O)c1c(O)c2cccc3c2n(c1=O)CCC3 | 31* | -2 | 2 | · | 4 | 6
Cc1ccc(NC(=O)CCc2c(C)nn(-c3ccc(N4CCCCC4)nn3)c2C)cc1 | 1 | 2 | -1 | · | 2 | -25*
Cc1ccc(-n2c(Cc3cccc4ccccc34)n[nH]c2=S)c(C)c1 | -1 | 7 | -3 | 0 | -2 | -45*
COc1ccc(C(=O)NNC(=O)c2cccc(F)c2)cc1 | 6 | -3 | 1 | · | 1 | -23*
CC(C)NC(=O)Nc1ccc2c(c1)C(=O)N([C@@H](C)CO)C[C@H](C)[C@H](CN(C)Cc1ccc(C(=O)O)cc1)OCCCC[C@@H](C)O2 | -1 | 3 | 2 | 0 | -6 | 1
C/C=C/c1ccc2c(c1)O[C@@H](CN(C)C(=O)Cc1ccccc1)[C@@H](C)CN([C@@H](C)CO)S2(=O)=O | -6 | 0 | -16 | 0 | 4 | -4
COc1ccc2c3c([nH]c2c1)[C@@H](CO)N(C(=O)Nc1ccc(F)cc1)CC31CN(Cc2ccccc2OC)C1 | · | · | · | 0 | 51* | -59
O=C(N1CCN(Cc2ccc3c(c2)OCO3)CC1)C(Cl)(Cl)Cl | 1 | 0 | -1 | · | 1 | -19*
CC(C)NC(=O)N(C)C[C@H]1Oc2ccc(NC(=O)CCCN(C)C)cc2C(=O)N([C@H](C)CO)C[C@H]1C | 0 | -1 | 111* | -12 | 0 | 3
SMILES | ERAP1 inh | SIRT5 inh | S100A4 inh HTS | E-selectin induc | MLL AF4-AF9 inh | Ecoli rRNA inh
CCCNC(=O)[C@@H]1[C@@H](CO)[C@@H]2Cn3c(cccc3=O)[C@@H]2N1C(=O)CC1CC1 | -2 | -3 | 12 | 0 | 0 | 1
O=C(Nc1ccc2c(c1)OCCO2)C1c2ccccc2OCC(=O)N1Cc1ccc2c(c1)OCO2 (centres undefined) | · | 0 | 4 | 0 | 3 | -12
COc1ccc(CCNC(=O)c2cc(C3CC3)on2)cc1OC | · | -5 | 1 | -1 | 2 | -5
Cc1cccn2c(=O)c(/C=C(\C#N)C(=O)NCc3ccco3)c(N3CCCCCC3)nc12 | 4 | -5 | 1 | 1 | · | -30*
CN1c2ccc(C3=CCCCC3)cc2[C@@H]2[C@@H](CCN2C(=O)C2CC2)[C@H]1CO | 0 | 5 | 118* | 0 | 18 | -3
S=C(Nc1ccccc1)N1CCc2ccccc21 | 0 | -1 | -1 | · | 1 | 17
O=C(CSc1nnc(COc2ccc(Br)cc2)o1)N1CCOCC1 | -5 | -4 | 69 | · | -1 | 13
COC(=O)c1ccc(COC(=O)CCS(=O)(=O)c2ccc(C)cc2)cc1 | 4 | -6 | 3 | 3 | -6 | -2
CC[C@H](C)[C@@H](C(=O)NCCCCCCCCCCC(=O)N1CCNCC1)n1cc(CCCCN=C(N)N)nn1 | -4 | -1 | -4 | · | 15 | -4
C[C@@H]1CN([C@@H](C)CO)S(=O)(=O)c2ccc(C3=CCCCC3)cc2O[C@H]1CN(C)S(=O)(=O)c1ccc(F)cc1 | 0 | 26* | 6 | 0 | -1 | 3
O=C(CNC(=O)C(c1ccccc1)c1ccccc1)N/N=C/c1ccc(O)cc1O | -3 | -3 | 1 | 4 | -6 | -20*
Cc1ccc(CNC(=O)C2CCCN(c3nc4ccsc4c(=O)s3)C2)cc1 (centres undefined) | 4 | 18* | -8 | · | 1 | 7
CCCN(CCC)C1=CC(=[N+]2CCCC2)CC(C)(C)C1 | 9 | 0 | -9 | 0 | 7 | -47*

Screens (PubChem)
